High-throughput results: PubChem BioAssay, Johns Hopkins Ion Channel Center
KCNQ1 act: potentiators or activators of KCNQ1 channel, primary screen, cell-based, thallium flux, high-throughput | B-score at 10 µM | hit rate 0.35% among 310,000 | CHO-K1 KCNQ1, thallium flux FluxOR fluorescence; stronger effect = higher value | AID 2648, 2010 | Potassium voltage-gated channel subfamily KQT member 1 (Homo sapiens), P51787;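 active means fluorescence ratio B-score, a plate-corrected score, at least three library SD, with initial intensity B-score within 5 SD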
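System: Stable KCNQ1 CHO-K1 line | Incubation: 90 min dye loading and 20 min compound exposure, both at room temperature | Measure: Ratio B score | Medium: Assay buffer for compound exposure, DMSO matched across wells | Compound dosing: Single-concentration screen | Probe or stimulus: K+/Tl+ depolarizing stimulus | Measured by: Kinetic FluxOR fluorescence, 10 s baseline plus 110 s post-stimulus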
KCNK9 inh: KCNK9 potassium channel inhibitors, primary screen, HEK293 cells, thallium flux; Potassium channel subfamily K member 9 (Homo sapiens), Q9NPC2; AID 488922, 2010; hit rate 1.2% among 310,000; FluxOR thallium flux fluorescence; stronger effect = lower value; B-score at 10 µM;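 active means ratio B-score over 3 SD below the library mean, with starting fluorescence within 5 SD of its mean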;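 further: negative B-score means less thallium flux so channel inhibition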
KCNQ1 block: inhibitors of human KCNQ1 channel, primary screen, cell-based, thallium flux, high-throughput | Potassium voltage-gated channel subfamily KQT member 1 (Homo sapiens), P51787 | CHO-K1 KCNQ1, FluxOR thallium flux fluorescence; stronger effect = higher value | hit rate 1.3% among 310,000 | AID 2642, 2010 | B-score at 10 µM;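 active means compounds whose thallium flux B-score, printed positive for inhibition, exceeds three library SD while starting fluorescence stays within three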;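 further: channel opened by potassium depolarization with thallium stimulus after 20 min compound exposure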
Kir21 inh: inhibitors of mouse Kir2.1 inward-rectifier potassium channel | Inward rectifier potassium channel 2 (Mus musculus), P35561 | AID 1672, 2009 | B-score at 10 µM | HEK293-Kir2.1, FluxOR thallium flux fluorescence; stronger effect = lower value | hit rate 0.85% among 310,000;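 active means fluorescence ratio B-score at or below minus 3 SD of library scores, with starting-brightness B-score within 2 SD, cut at about -4.2 in these data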;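 further: channel flux triggered by added potassium and thallium sulfate stimulus; B-score of peak minus minimum fluorescence over baseline after thallium stimulus; more negative B-score means stronger Kir2.1 block with less thallium influx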
Target sequence (P35561 whole entry, looked up): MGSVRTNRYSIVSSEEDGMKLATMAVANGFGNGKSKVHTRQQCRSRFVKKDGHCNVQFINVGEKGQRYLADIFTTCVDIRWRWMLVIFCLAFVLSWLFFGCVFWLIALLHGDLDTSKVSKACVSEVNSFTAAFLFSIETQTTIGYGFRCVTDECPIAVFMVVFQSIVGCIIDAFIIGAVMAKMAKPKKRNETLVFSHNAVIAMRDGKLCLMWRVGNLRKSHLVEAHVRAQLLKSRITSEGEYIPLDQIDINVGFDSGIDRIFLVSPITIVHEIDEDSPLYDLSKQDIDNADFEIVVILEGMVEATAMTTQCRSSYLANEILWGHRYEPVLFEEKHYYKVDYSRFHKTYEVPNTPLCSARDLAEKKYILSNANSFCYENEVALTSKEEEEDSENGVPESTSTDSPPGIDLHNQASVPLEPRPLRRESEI
hERG rescue: hERG rescue from dofetilide block, primary screen, cell-based, CHO-hERG, FluxOR thallium flux, dofetilide IC70; dofetilide IC70 present; Voltage-gated inwardly rectifying potassium channel KCNH2 (Homo sapiens), Q12809; activation (rescue from dofetilide block), less the hit threshold, % at 10 µM; AID 1511, 2009; hit rate 0.51% among 310,000;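 active means activation above the mean of controls blocked by dofetilide plus 5 SD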;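 further: thallium influx through hERG after potassium depolarization seen as dye fluorescence rise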
KCNK3 inh: human KCNK3 channel inhibitors, primary screen, CHO cells, FluxOR thallium flux, B-score | FluxOR fluorescence; stronger effect = lower value | Potassium channel subfamily K member 3 (Homo sapiens), O14649 | B-score at 10 µM | hit rate 0.84% among 340,000;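 active means B-score under library mean minus 4 SD, starting fluorescence ratio at most library mean plus 5 SD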;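 further: more negative B-score means stronger inhibition of thallium flux through KCNK3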
KCNK9 block conf: KCNK9 potassium channel inhibitors, confirmation, HEK293 cells, thallium flux, duplicate | shares compounds with KCNK9 inh | FluxOR thallium flux fluorescence | inhibition, % at 10 µM | hit rate 43% among 4,900;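 active means thallium signal inhibited by more than 5 SD of the compound-free buffer control wells, on both duplicate plates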;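 further: 0% = assay buffer control wells without compound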
Kir2-1 spec: mouse Kir2.1 channel inhibition, confirmation, selectivity assay for KCNK9 modulator project, cell-based, HEK293, thallium flux | shares compounds with KCNK9 inh | Kir2.1 cells, FluxOR thallium flux fluorescence | inhibition, % at 10 µM | hit rate 4% among 4,900 | AID 492993, 2010;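 active means thallium signal drop more than 5 SD beyond the mean of the no-compound control wells, seen in both duplicate plates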;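 further: signal is fluorescence rise after thallium addition divided by baseline fluorescence; plate controls were assay buffer only for no effect and full block by chlorpromazine control for full effect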
KCNK9 uninduced: thallium flux in non-induced HEK293 cells, confirmation, counter-screen for KCNK9 inhibitor project, cell-based, second counter screen, non-induced KCNK9-HEK293; shares compounds with KCNK9 inh; FluxOR thallium flux; inhibition, % at 10 µM; hit rate 40% among 4,900; AID 492997, 2010;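 active means thallium signal drop beyond 5 SD of the untreated control mean, on both duplicate plates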;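 further: plate controls were buffer only IC0 wells for no effect and SID17386958 at its maximal inhibitory level for full effect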
The depositor's hits bear a star; i = inactive; nt = not tested or not shown. Only a sample is shown.

SMILES	KCNQ1 act	KCNK9 inh	KCNQ1 block	Kir21 inh	hERG rescue	KCNK3 inh	KCNK9 block conf	Kir2-1 spec	KCNK9 uninduced
CCCCn1c(N)c(N(CC)C(=O)c2ccc(Cl)c(Cl)c2)c(=O)[nH]c1=O	i	i	i	0.03	0	i	nt	nt	nt
COc1c(C(=O)Nc2nccs2)ccc2ccccc12	i	i	i	0.72	-13	i	nt	nt	nt
COc1ccc(CSCC(=O)Nc2ccc(S(=O)(=O)N3CCCCCC3)cc2)cc1	i	i	i	-2.5	-3	i	i	i	i
COC1CCN(Cc2c(C(=O)N3CCN(C4CCCCC4)CC3)nc3ccccn23)CC1	i	i	i	-0.29	-13	i	nt	nt	nt
Cc1ccc(SCCNC(=S)Nc2ccc(C)cc2C)cc1	i	i	i	0.82	0	i	i	i	i
COc1ccc(-c2nnc(SCc3ccccn3)n2C)cc1	i	i	i	0.04	-9	i	nt	nt	nt
CCOC(=O)c1c(-c2ccc(Cl)cc2)csc1NC(=O)CNCc1ccco1	i	i	i	-0.48	-13	i	nt	nt	nt
Cc1ccc(SCCC(=O)NCCSCc2ccccc2C)cc1	i	i	i	1.8	-8	i	i	i	i
O=c1[nH]c(SCc2nc3ccccc3n2Cc2ccccc2)nc2ccccc12	i	i	i	-0.07	-5	i	nt	nt	nt
COc1ccc(CN2CCN(Cc3ccccc3C(F)(F)F)CC2)c(OC)c1	i	i	i	-2.7	-11	i	i	i	i
COc1cc(CCC(=O)NCc2ccc(Cl)cc2)cc(OC)c1OC	i	i	i	-1.8	-4	i	nt	nt	nt
COc1cccc(OCc2cc(C(=O)NCc3cnc4ccccn34)no2)c1	i	i	i	0.31	-7	i	nt	nt	nt
Cc1c(C(=O)N2CCC(C)CC2)sc2ncnc(N3CCN(c4ccccc4)CC3)c12	i	i	i	-0.03	-19	i	i	i	i
COc1ccc(CC(=O)N(C)Cc2ccc(OC(F)F)cc2)cc1S(=O)(=O)N1CCOCC1	nt	nt	nt	nt	nt	i	nt	nt	nt
CS(=O)(=O)N1CCN(C(=O)C2c3ccccc3Oc3ccccc32)CC1	i	i	i	-0.57	-8	i	nt	nt	nt
O=C(C1=C[C@@H](c2ccc(Br)cc2)C[C@@H](OCc2ccc(CO)cc2)O1)N1CCN(Cc2ccccc2)CC1	i	i	i	-0.56	-10	i	nt	nt	nt
CCOC(=O)c1c(-c2ccc(C)o2)csc1N	i	i	i	-0.53	-9	i	nt	nt	nt
